B1: (M)PPPLx4 (GATAD2A residues 177-284, four polyproline-leucine motifs) (peptide, UniProt Q86YP4 177-284, looked up)
chain: QKPTGSVGSTVTTPPPLVRGTQNIPAGKPSLQTSSARMPGSVIPPPLVRGGQQASSKLGPQASSQVVMPPLVRGAQQIHSIRQHSSTGPPPLLLAPRASVPSVQIQGQ
B3: ETO2-NHR3-4 (NHR3 and NHR4 domains of human ETO2, residues 480-597) (domain or fragment, UniProt O75081 480-597, looked up)
chain: GYVPEDIWRKAEEAVNEVKRQAMSELQKAVSDAERKAHELITTERAKMERALAEAKRQASEDALTVINQQEDSSESCWNCGRKASETCSGCNAARYCGSFCQHRDWEKHHHVCGQSLQ

Data set [1] concerns the target T1, ETO2-NHR4 (Homo sapiens, UniProt O75081).
T1 sequence (O75081 551-597): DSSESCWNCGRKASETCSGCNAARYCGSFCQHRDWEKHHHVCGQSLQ
The experiment in a line: 15N-HSQC chemical shift perturbation titration. Type of data set: binding.

In data set [2] the target is NHR3 domain of ETO. The conditions noted are these: PKA (RIIα) binding to NHR3 domain of ETO; cited from earlier work.
Data set [3] concerns ETO2-NHR3-4. The data set is described as follows: ITC with ETO2-NHR3-4 in the presence of PKA. Type of data set: binding, human. The note with it: ITC KD with vs without PKA (RIIα). In a few lines:
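ETO2-NHR3-4 (50 μM) is premixed at a 2:1 molar ratio with PKA (RII)α residues 1–45 (100 μM), both bacterially expressed and purified by Ni affinity, TEV cleavage and size exclusion. N-CoRx2A or PPPLx2A peptide (250 μM) is titrated in: 20 × 2 μL injections 180 s apart at 25 °C, in 25 mM Bis-Tris pH 7.2, 100 mM NaCl, 1 mM DTT, 50 μM ZnSO4. KD is fitted by software and reported as mean ± SD of two runs.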

In data set [4] the target is B3. The data set is described as follows: ITC.
Data set [5] addresses T1, ETO2-NHR4. The data set is described as follows: Isothermal titration calorimetry. Type of data set: binding. The conditions noted are these: all four motifs vs single motifs. (Isothermal titration calorimetry measures the heat released or taken up as one component is titrated into another.)
Data set [6] has as its system ETO2-NHR3-4. The experiment in a line: Isothermal titration calorimetry. Type of data set: binding, human. The note with it: ITC KD ratio.
Data set [7] deals with the molecule itself. The experiment in a line: SEC-MALS.
In data set [8] the target is B1. The experiment in a line: ITC.
Data set [9] has as its target B3. The data set is described as follows: ITC. The source holds these as a separate data set.

Results on nine molecules are retold here after publication PMC12107431 (Nucleic Acids Research, 2025).

Where “and” joins values, the source holds several entries; their conditions need not be identical. Equal values may be shown once. No end group written: not given here.

KYGASSQVVMPPLVRGAQQ-NH2 [MPPL-3]: the Kd – broadly, the concentration at which binding is half-saturated – in [1] came to 249 ± 3 µM.
On to “PKA (RIIα): cAMP-dependent protein kinase type II-alpha regulatory subunit; residues 1–45 used here”, for which the Kd in data set [2] was 0.128 µM.
For “PPPLx2A: bacterially expressed GATAD2A residues 177–235, first two motifs (QKPTGSVGSTVTTPPPLVRGTQNIPAGKPSLQTSSARMPGSVIPPPLVRGGQQASSKLG; also: C-terminal Twin-Strep-tag, state not given here)”, the “reduction of affinity for ETO2-NHR3-4 by PKA (RIIα)” value in data set [3] was “approximately 10 fold”.
In data set [4], B1 registered a dissociation constant Kd of 3 µM.

B2: (M)PPPLx4: bacterially expressed GATAD2A residues 177–284 with four (M)PPPL motifs and C-terminal Twin-Strep-tag (protein)
chain: QKPTGSVGSTVTTPPPLVRGTQNIPAGKPSLQTSSARMPGSVIPPPLVRGGQQASSKLGPQASSQVVMPPLVRGAQQIHSIRQHSSTGPPPLLLAPRASVPSVQIQGQ
modifications: left off: thioredoxin, N-terminal, cleaved | His6, N-terminal, cleaved | Twin-Strep-tag, C-terminal, state not stated
Take B2: in [5], the “increase of binding affinity compared to the individual binding sites” value is “up to 10 fold”. In addition, the “increase of binding affinity with ETO2-NHR3-4 compared to the NHR4 domain alone” value in data set [6] stood at 10 fold.
Consider B3, for which, in [7], the stoichiometry N (usually a count of units in the complex or per binding partner) is 2 and 4.

B4: ETO2-NHR3-4 (V497I/A501L) (domain or fragment, human, UniProt O75081 480-597, looked up)
chain: GYVPEDIWRKAEEAVNEIKRQLMSELQKAVSDAERKAHELITTERAKMERALAEAKRQASEDALTVINQQEDSSESCWNCGRKASETCSGCNAARYCGSFCQHRDWEKHHHVCGQSLQ
Regarding B4, the “stoichiometry N” value in data set [7] came out at 4.
In [8], DSSESCWNCGRKASETCSGCNAARYCGSFCQHRDWEKHHHVCGQSLQ (domain or fragment, UniProt O75081 551-597, looked up) [ETO2-NHR4 (NHR4 domain of human ETO2, residues 551-597)] yielded a Kd of 30 µM.

B5: PPPLx2A (GATAD2A residues 177-235, first two motifs) (peptide, UniProt Q86YP4 177-235, looked up)
chain: QKPTGSVGSTVTTPPPLVRGTQNIPAGKPSLQTSSARMPGSVIPPPLVRGGQQASSKLG
As to B5, the “KD in the presence of PKA (RIIα)” value in data set [9] stood at 50 µM. In addition, the dissociation constant Kd in data set [4] came out at 6 µM.
